Assay results taken from ChEMBL document CHEMBL1125080, “Potential antipsychotic agents 5. Synthesis and antidopaminergic properties of substituted 5,6-dimethoxysalicylamides and related compounds” (J Med Chem, 1990).
Each block holds one compound with its values, some of them ahead of it.

Tests used:
D(2) dopamine receptor [1] = target: T1, D(2) dopamine receptor (Rattus norvegicus, UniProt P61169); assay: In vitro ability to inhibit the binding of [3H]spiperone to dopamine receptor D2 in rat striatal membranes.; format: cell membranes, Membrane
T1 sequence (P61169 whole entry): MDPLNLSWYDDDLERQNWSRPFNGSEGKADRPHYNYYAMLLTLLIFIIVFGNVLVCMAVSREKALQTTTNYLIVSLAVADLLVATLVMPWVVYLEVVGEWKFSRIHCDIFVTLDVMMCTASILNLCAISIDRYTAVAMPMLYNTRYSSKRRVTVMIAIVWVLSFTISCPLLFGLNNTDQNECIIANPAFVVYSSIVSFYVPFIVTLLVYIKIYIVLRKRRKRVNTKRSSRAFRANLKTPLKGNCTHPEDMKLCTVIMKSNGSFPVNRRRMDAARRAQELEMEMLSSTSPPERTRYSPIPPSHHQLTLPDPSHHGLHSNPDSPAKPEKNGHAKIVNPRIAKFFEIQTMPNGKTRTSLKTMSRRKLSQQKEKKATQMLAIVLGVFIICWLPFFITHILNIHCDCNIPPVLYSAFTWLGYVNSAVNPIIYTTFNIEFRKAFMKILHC

D(2) dopamine receptor [2] = target: T1, D(2) dopamine receptor; assay: Inhibition of [3H]raclopride binding to rat striatal membrane Dopamine receptor D2
Rattus norvegicus [3] = assay: Evaluated in vitro for antipsychotic activity (hyperactivity) for the block of apomorphine induced response after ip administration 60 min prior to apomorphine (1 mg/kg sc); format: functional
In short: (§1)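 Male Sprague-Dawley rats (270–325 g) received compound ip, in saline or in acetic acid plus distilled water, 60 min before apomorphine HCl (1 mg/kg sc, neck). Hyperactivity and stereotypies were scored 5, 20, 40 and 60 min after apomorphine.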

Rattus norvegicus [4] = assay: Evaluated in vitro for antipsychotic activity (stereotypies) for the block of apomorphine induced response after ip administration 60 min prior to apomorphine (1 mg/kg sc); format: functional; in short: as §1
Rattus norvegicus [5] = assay: Dose which blocks the hypothermic effect of apomorphine by 50% against Sprague-Dawley rats when administered intraperitoneally; format: functional; conditions: ip
In short: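 Sprague-Dawley rats (n = 6 per group) were pretreated ip with saline or compound 60 min before apomorphine HCl (1 mg/kg sc). Core temperature was taken by rectal probe before dosing, before apomorphine and 15 min after it. Mean changes were expressed as percent of control.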

Rattus norvegicus [6] = assay: Catalepsy interval defined as the time required for both fore limbs to be removed from the bar when administered intraperitoneally; format: functional; conditions: ip
In short: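 Rats given test compound ip, then tested on a horizontal bar (1.5 cm diameter, 7 cm above cage floor) at 20, 40, 60, 90, 120 and 240 min after injection. A saline control group was tested the same way. An animal counted as cataleptic if it held ≥ 15 s. The proportion cataleptic at each dose gave dose-response curves, and ED50 came from probit analysis.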

IC50 (D(2) dopamine receptor [1]): 820 nM
SMILES: CCc1cc(OC)c(OC)c(C(=O)NC[C@@H]2CCCN2CC)c1OC

Ki (D(2) dopamine receptor [2]): 8.38 nM
IC50 (D(2) dopamine receptor [1]): 67 nM
SMILES: CCN1CCC[C@H]1CNC(=O)c1c(O)c(OC)cc(Br)c1OC
ED50 (Rattus norvegicus [3]): 1.3 µmol/kg
ED50 (Rattus norvegicus [4]): 12 µmol/kg

IC50 (D(2) dopamine receptor [1]): 56 nM
SMILES: CCN1CCC[C@H]1CNC(=O)c1c(O)ccc(O)c1OC

Ki (D(2) dopamine receptor [2]): 0.087 nM
IC50 (D(2) dopamine receptor [1]): 1.7 nM
SMILES: CCN1CCC[C@H]1CNC(=O)c1c(O)c(Cl)cc(OC)c1OC

IC50 (D(2) dopamine receptor [1]): 21 nM
SMILES: CCN1CCC[C@H]1CNC(=O)c1c(N)c(Br)cc(OC)c1OC

IC50 (D(2) dopamine receptor [1]): 44 nM
SMILES: C=CCN1CCC[C@H]1CNC(=O)c1c(O)c(OC)cc(Br)c1OC

Ki (D(2) dopamine receptor [2]): 0.023 nM
SMILES: CCCc1cc(OC)c(OC)c(C(=O)NC[C@@H]2CCCN2CC)c1O.O=C(O)/C(O)=C(\O)C(=O)O

IC50 (D(2) dopamine receptor [1]): 205 nM
SMILES: CCN1CCC[C@H]1CNC(=O)c1c(OC)ccc(OC)c1O

IC50 (D(2) dopamine receptor [1]): 19 nM
SMILES: CCc1cc(OC)c(O)c(C(=O)NC[C@@H]2CCCN2CC)c1OC

IC50 (D(2) dopamine receptor [1]): 71 nM
SMILES: CCN1CCC[C@H]1CNC(=O)c1c(O)c(OC)cc(Cl)c1OC

IC50 (D(2) dopamine receptor [1]): 1750 nM
SMILES: CCN1CCC[C@H]1CNC(=O)c1c(OC)c(Br)cc(OC)c1OC

IC50 (D(2) dopamine receptor [1]): 420 nM
SMILES: CCN1CCC[C@H]1CNC(=O)c1c(OC)c(Cl)cc(OC)c1OC

Ki (D(2) dopamine receptor [2]): 0.033 nM
IC50 (D(2) dopamine receptor [1]): 0.77 nM
SMILES: CCc1cc(OC)c(OC)c(C(=O)NC[C@@H]2CCCN2CC)c1O

IC50 (D(2) dopamine receptor [1]): 2960 nM
SMILES: CCCc1cc(OC)c(OC)c(C(=O)NC[C@@H]2CCCN2CC)c1OC

IC50 (D(2) dopamine receptor [1]): 6170 nM
SMILES: CCN1CCC[C@@H]1CNC(=O)c1c(O)c(OC)cc(Br)c1OC

Ki (D(2) dopamine receptor [2]): 6.54 nM
IC50 (D(2) dopamine receptor [1]): 79 nM
SMILES: CCN1CCC[C@@H]1CNC(=O)c1c(O)c(Br)cc(OC)c1OC
ED50 (Rattus norvegicus [3]): 12.6 µmol/kg
ED50 (Rattus norvegicus [4]): 5.3 µmol/kg

Ki (D(2) dopamine receptor [2]): 0.75 nM
SMILES: CCN1CCC[C@H]1CNC(=O)c1c(O)ccc(OC)c1OC

IC50 (D(2) dopamine receptor [1]): 33 nM
SMILES: CCN1CCC[C@H]1CNC(=O)c1c(O)c(Br)cc(N)c1OC

IC50 (D(2) dopamine receptor [1]): 1.9 nM
SMILES: CCN1CCC[C@H]1CNC(=O)c1c(O)c(Br)cc(O)c1OC

Ki (D(2) dopamine receptor [2]): 0.064 nM
SMILES: CCN1CCC[C@H]1CNC(=O)c1c(O)c(Br)cc(OC)c1OC
ED50 (Rattus norvegicus [5]): 0.005 µmol/kg
ED50 (Rattus norvegicus [6]): 0.14 µmol/kg

SMILES: CCc1cc(Cl)c(OC)c(C(=O)NC[C@@H]2CCCN2CC)c1O [ETICLOPRIDE]
ED50 (Rattus norvegicus [5]): 0.09 µmol/kg
ED50 (Rattus norvegicus [3]): 0.015 µmol/kg
ED50 (Rattus norvegicus [4]): 0.19 µmol/kg
ED50 (Rattus norvegicus [6]): 0.74 µmol/kg

SMILES: O=C(CCCN1CCC(O)(c2ccc(Cl)cc2)CC1)c1ccc(F)cc1 [HALOPERIDOL]
ED50 (Rattus norvegicus [5]): 0.35 µmol/kg
ED50 (Rattus norvegicus [3]): 0.37 µmol/kg
ED50 (Rattus norvegicus [4]): 0.27 µmol/kg
ED50 (Rattus norvegicus [6]): 0.9 µmol/kg

SMILES: CCN1CCC[C@H]1CNC(=O)c1cc(S(N)(=O)=O)ccc1OC [LEVOSULPIRIDE]
ED50 (Rattus norvegicus [5]): 8 µmol/kg
ED50 (Rattus norvegicus [3]): 55 µmol/kg
ED50 (Rattus norvegicus [4]): 290 µmol/kg
ED50 (Rattus norvegicus [6]): 280 µmol/kg

SMILES: CCN1CCC[C@H]1CNC(=O)c1c(O)c(Cl)cc(Cl)c1OC [RACLOPRIDE]
ED50 (Rattus norvegicus [5]): 0.2 µmol/kg
ED50 (Rattus norvegicus [6]): 11 µmol/kg
